Test results taken from ChEMBL document CHEMBL3526126, “Amide hydrolysis of a novel chemical series of microsomal prostaglandin E synthase-1 inhibitors induces kidney toxicity in the rat” (Drug Metab Dispos, 2013).
≈ marks a conversion by molar mass, not a printed value.

How the values were obtained:
[1] = Drug metabolism in cryopreserved human hepatocytes assessed as amide hydrolysis at 1 to 10 uM by LC-MS analysis; format: ADME, cell-based, Hepatocyte
Method in brief: (§1)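 Hepatocytes at 1 × 10^6 cells/ml in William's medium incubated at 37°C with gentle shaking under 5% CO2. Substrate was at […]. Metabolites were analysed by LC-MS.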

[2] = Cmax in Wistar Hannover rat at 1000 umol/kg, po qd measured on day 1; settings: in vivo
[3] = Drug metabolism in Sprague-Dawley rat hepatocytes assessed as formation of 4-(phenylethynyl)benzoic acid metabolite hyd at 1 to 10 uM by LC-MS analysis; format: ADME, cell-based, Hepatocyte; method in brief: as §1
[4] = test system: Rattus norvegicus; experiment: Toxicity in Wistar Hannover rat kidney assessed as transitional cell hyperplasia at 1000 umol/kg, po qd administered for 7 days measured after day 8 by hematoxylin/eosin staining-based light microscopic analysis; format: organism-based; settings: in vivo, 168 h
Method in brief: (§2)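 Wistar Hannover rats, about 8 weeks old, were gavaged once daily (10 ml/kg) for 7 days. One day after the last dose they were killed by carotid exsanguination under isoflurane/oxygen. Kidneys were fixed in buffered formalin, embedded in paraffin, sectioned, stained with hematoxylin and eosin, and examined by light microscopy.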

[5] = test system: Rattus norvegicus; experiment: Toxicity in Wistar Hannover rat kidney assessed as papillitis at 1000 umol/kg, po qd administered for 7 days measured after day 8 by hematoxylin/eosin staining-based light microscopic analysis; format: organism-based; settings: in vivo, 168 h; method in brief: as §2
[6] = test system: Rattus norvegicus; experiment: Drug metabolism in Wistar Hannover rat assessed as formation of oxidized and sulfate-conjugated metabolite in plasma at 500 umol/kg, po qd administered for 7 days measured on day 7 by LC-MS analysis; format: ADME, organism-based; settings: in vivo, 168 h
[7] = test system: Rattus norvegicus; experiment: Toxicity in Wistar Hannover rat kidney assessed as inflammation in renal pelvis at 1000 umol/kg, po qd administered for 7 days measured after day 8 by hematoxylin/eosin staining-based light microscopic analysis; format: organism-based; settings: in vivo, 168 h; method in brief: as §2
[8] = test system: Rattus norvegicus; experiment: Toxicity in Wistar Hannover rat kidney assessed as free crystals in renal pelvis at 1000 umol/kg, po qd administered for 7 days measured after day 8 by hematoxylin/eosin staining-based light microscopic analysis; format: organism-based; settings: in vivo, 168 h; method in brief: as §2
[9] = test system: Rattus norvegicus; experiment: Toxicity in Wistar Hannover rat kidney assessed as dilated tubules with hypertrophic nuclei and cytoplasm at 1000 umol/kg, po qd administered for 7 days measured on day 7 by necroscopic analysis; format: organism-based; settings: in vivo, 168 h
[10] = test system: Rattus norvegicus; experiment: Drug metabolism in Wistar Hannover rat assessed as formation of [14C]-4-(phenylethynyl)benzoic acid metabolite hyd in plasma at 500 umol/kg, po qd administered for 7 days measured on day 7 by radio monitoring method; format: ADME, organism-based; settings: in vivo, 168 h
[11] = test system: Rattus norvegicus; experiment: Toxicity in Wistar Hannover rat kidney assessed as presence of dilated tubules mixed with basophils at 1000 umol/kg, po qd administered for 7 days measured on day 7 by necroscopic analysis; format: organism-based; settings: in vivo, 168 h
[12] = AUC (0 to 24 hrs) in male Wistar Hannover rat at 500 umol/kg, po qd administered for 7 days measured on day 7; settings: plasma
[13] = test system: Rattus norvegicus; experiment: Toxicity in Wistar Hannover rat kidney assessed as multiple pyogranuloma in renal pelvis at 1000 umol/kg, po qd administered for 7 days measured after day 8 by hematoxylin/eosin staining-based light microscopic analysis; format: organism-based; settings: in vivo, 168 h; method in brief: as §2
[14] = Drug metabolism in freshly prepared human hepatocytes assessed as amide hydrolysis at 1 to 10 uM by LC-MS analysis; format: ADME, cell-based, Hepatocyte; method in brief: as §1
[15] = test system: Rattus norvegicus; experiment: Toxicity in Wistar Hannover rat kidney assessed as pale organ discoloration at 1000 umol/kg, po qd administered for 7 days measured on day 7 by necroscopic analysis; format: organism-based; settings: in vivo, 168 h
[16] = AUC (0 to 24 hrs) in female Wistar Hannover rat at 1000 umol/kg, po qd measured on day 1; settings: plasma
[17] = AUC (0 to 24 hrs) in Wistar Hannover rat at 1000 umol/kg, po qd measured on day 1; settings: plasma
[18] = Drug metabolism in Sprague-Dawley rat hepatocytes assessed as formation of benzene-1,2-disulfonamide metabolite M1 at 1 to 10 uM by LC-MS analysis; format: ADME, cell-based, Hepatocyte; method in brief: as §1
[19] = test system: Rattus norvegicus; experiment: Toxicity in Wistar Hannover rat kidney assessed as hemorrhage in renal pelvis at 1000 umol/kg, po qd administered for 7 days measured after day 8 by hematoxylin/eosin staining-based light microscopic analysis; format: organism-based; settings: in vivo, 168 h; method in brief: as §2
[20] = test system: Rattus norvegicus; experiment: Toxicity in Wistar Hannover rat kidney assessed as increase in plasma creatinine level at 1000 umol/kg, po qd administered for 7 days measured on day 7; format: organism-based; settings: in vivo, 168 h
Method in brief: (§3)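 Wistar Hannover rats, about 8 weeks old, were acclimatized about 2 weeks and randomized by body weight. Dosing was by oral gavage (10 ml/kg) once daily for 7 days, with vehicle controls. At the end of dosing, plasma (lithium heparin) was taken from the orbital plexus under isoflurane/oxygen anaesthesia, and urea and creatinine were measured.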

[21] = AUC (0 to 24 hrs) in male Wistar Hannover rat at 1000 umol/kg, po qd measured on day 1; settings: plasma
[22] = Cmax in male Wistar Hannover rat at 500 umol/kg, po qd administered for 7 days measured on day 7; settings: in vivo
[23] = test system: Rattus norvegicus; experiment: Toxicity in Wistar Hannover rat kidney assessed as tubular degeneration /regeneration at 500 umol/kg, po qd administered for 7 days […]; format: organism-based; settings: in vivo, 168 h; method in brief: as §2
[24] = Cmax in female Wistar Hannover rat at 500 umol/kg, po qd measured on day 1; settings: in vivo
[25] = Solubility in rat urine at pH 7 after 5 hrs; format: physicochemical
Method in brief: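 Samples in rat urine at pH 7.0 were incubated at 37°C for 5 hours. They were analysed by HPLC on a C18 column with photodiode array and single mass detection.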

[26] = test system: Rattus norvegicus; experiment: Toxicity in Wistar Hannover rat kidney assessed as increase in plasma urea level at 1000 umol/kg, po qd administered for 7 days measured on day 7; format: organism-based; settings: in vivo, 168 h; method in brief: as §3
[27] = Effect on rat mPGES-1
[28] = Cmax in male Wistar Hannover rat at 1000 umol/kg, po qd measured on day 1; settings: in vivo
[29] = Cmax in female Wistar Hannover rat at 500 umol/kg, po qd administered for 7 days measured on day 7; settings: in vivo
[30] = AUC (0 to 24 hrs) in female Wistar Hannover rat at 500 umol/kg, po qd administered for 7 days measured on day 7; settings: plasma
[31] = test system: Rattus norvegicus; experiment: Drug metabolism in Wistar Hannover rat assessed as formation of 4-(phenylethynyl)benzoic acid metabolite conjugated with mono-oxidized metabolite in plasma at 500 umol/kg, po qd administered for 7 days measured on day 7 by LC-MS analysis; format: ADME, organism-based; settings: in vivo, 168 h
[32] = Drug metabolism in Sprague-Dawley rat hepatocytes assessed as formation of benzene-1,2-disulfonamide metabolite M1 at 1 to 10 uM by radio monitoring method; format: ADME, cell-based, Hepatocyte
Method in brief: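 Hepatocytes at 1 × 10^6 cells/ml in William's medium were incubated at 37°C with gentle shaking under 5% CO2, with substrate at […]. Separation was on an Atlantis T3 column (100 × 4.6 mm) at 1 ml/min, split 1:20 to the ion source and a flow scintillation monitor. Scintillation cocktail was added at 4 ml/min through a 0.5 ml flow cell.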

**Q.** For `NS(=O)(=O)c1ccccc1S(=O)(=O)NC(=O)c1ccc(C#Cc2ccccc2)cc1`, which Drug metabolism [1] is on record?
**A.** Its Drug metabolism is “metabolite_not_detected”.

**Q.** And the Cmax [2]?
**A.** Its Cmax is 105 µM.

**Q.** What about the Drug metabolism [3] of the same molecule?
**A.** Its Drug metabolism is “metabolite_detected”.

**Q.** What about the Activity [4] of the same molecule?
**A.** The Activity was “Toxic”.

**Q.** What about the Activity [5] of the same molecule?
**A.** Its Activity is “Toxic”.

**Q.** And the Drug metabolism [6]?
**A.** The Drug metabolism was “metabolite_detected”.

**Q.** What about the Activity [7] of the same molecule?
**A.** The Activity was “Toxic”.

**Q.** And the Activity [8]?
**A.** The Activity was “Toxic”.

**Q.** And the Activity [9]?
**A.** The Activity was “Toxic”.

**Q.** What about the Drug metabolism [10] of the same molecule?
**A.** The Drug metabolism was “metabolite_detected”.

**Q.** And the Activity [11]?
**A.** Its Activity is “Toxic”.

**Q.** And the AUC at 24 h [12]?
**A.** The AUC at 24 h was 480 µM·h.

**Q.** And the Activity [13]?
**A.** Its Activity is “Toxic”.

**Q.** What about the Drug metabolism [14] of the same molecule?
**A.** The Drug metabolism was “metabolite_not_detected”.

**Q.** What about the Activity [15] of the same molecule?
**A.** The Activity was “Toxic”.

**Q.** And the AUC(0-t) at 24 h [16]?
**A.** Its AUC(0-t) at 24 h is 1020 µM·h.

**Q.** And the AUC(0-t) at 24 h [17]?
**A.** Its AUC(0-t) at 24 h is 1370 µM·h.

**Q.** And the Drug metabolism [18]?
**A.** Its Drug metabolism is “metabolite_not_detected”.

**Q.** And the Activity [19]?
**A.** Its Activity is “Toxic”.

**Q.** And the Activity [20]?
**A.** Its Activity is “Toxic”.

**Q.** What about the AUC(0-t) at 24 h [21] of the same molecule?
**A.** Its AUC(0-t) at 24 h is 610 µM·h.

**Q.** And the Cmax [22]?
**A.** Its Cmax is 68 µM.

**Q.** And the Activity [23]?
**A.** Its Activity is “Toxic”.

**Q.** And the Cmax [24]?
**A.** The Cmax was 38 µM.

**Q.** What about the solubility at 5 h [25] of the same molecule?
**A.** The solubility at 5 h was 45 µM (≈ 19.8 µg/mL).

**Q.** And the Activity [26]?
**A.** The Activity was “Toxic”.

**Q.** What about the Activity [27] of the same molecule?
**A.** The Activity was “Not Active”.

**Q.** And the Cmax [28]?
**A.** The Cmax was 46 µM.

**Q.** What about the Cmax [29] of the same molecule?
**A.** Its Cmax is 39 µM.

**Q.** What about the AUC at 24 h [30] of the same molecule?
**A.** Its AUC at 24 h is 430 µM·h.

**Q.** What about the Drug metabolism [31] of the same molecule?
**A.** Its Drug metabolism is “metabolite_detected”.

**Q.** What about the Drug metabolism [32] of the same molecule?
**A.** The Drug metabolism was “metabolite_not_detected”.
